Experimental data taken from the EternaBench riboswitch data.

System: MS2 coat protein
Assay: apparent Kd, MS2 coat protein; higher = weaker binding; RNA-MaP array; tryptophan 2.4 mM where present
Summary of the method: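 Binding was read on Illumina sequencing-chip clusters where stalled E. coli RNA polymerase had transcribed each design. A titration of SNAP-549-labelled MS2 coat protein began at 0.7 or 1.5 nM and doubled to 3 µM, once without ligand and once with constant ligand, in 100 mM Tris-HCl pH 7.5, 80 mM KCl, 4 mM MgCl2, BSA, DTT, yeast tRNA and Tween-20. The apparent Kd is the median of filtered per-cluster binding-curve fits, based on green signal normalised to red-channel RNA signal and control-cluster median Fmax.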

[1] = designed as: OFF switch for tryptophan, no ligand
[2] = ligand present: tryptophan, designed as: OFF switch for tryptophan
[3] = designed as: ON switch for tryptophan, no ligand
[4] = ligand present: tryptophan, designed as: ON switch for tryptophan

Sequence	apparent Kd [1] [nM]	apparent Kd [2] [nM]	apparent Kd [3] [nM]	apparent Kd [4] [nM]
CACGAAAGAUCGGCCGCCACUAAUCUAUGUGUUCUUUCACAUGAGGAUCACCCAUGUUCUUGCGUUAGGACCGGGAUUGAGCGUG	34.1	36.4	–	–
CCAUAAGUACCGGUCCUCAGAUCCUCAUGACGAGGACCGGUACGGCCGCCACUCGAAACAUGAGGAUCACCCAUGUAAUAAUACC	39.2	26.4	–	–
CCGCCUGCCUCACAUGAGGAUCACCCAUGUCGAGGACCGGUACGGCCGCCACUCGUCGUCGGUAAUACAGGCAUUGAAUAAUAUA	11.2	45.1	–	–
CGCAACAUGAGGAUCACCCAUGUAAUGACGCGAGGACCGGUACGGCCGCCACUCGCCUGCCAAUGAGCGCAUGCGGCCUGGGUAU	11.6	14.5	–	–
CUACAUGUAGUUAAACCGGUCAACAAUAAUCGAGGACCGGUACGGCCGCCACUCGAUGUGUUAUACACAUGAGGAUCACCCAUGU	–	–	23.2	18.9
GAGCUCGUGGACUGGCGUGCUCCGCUCCGUCGAGGACCGGUACGGCCGCCACUCGACAUGAGGAUCACCCAUGUGUGAGCUCGCU	75.3	54.2	–	–
GAUAUUUGAAAACAAAUAUCAGUGGGUGAACGAGGACCGGUACGGCCGCCACUCGGACAUGAGGAUCACCCAUGUCCAUGUGAAA	15.6	37.4	–	–
GAUCGAAAUAACGCAUAGGAAAACUAUGCGCGAGGACCGGUACGGCCGCCACUCGUCCUCACAUGAGGAUCACCCAUGUACGAUC	22.4	58.6	–	–
GCAUCCUAGUCGGCCGCCACUGCAAUUGUAAUACUGCUACAUGAGGAUCACCCAUGUCCAUGUAGCAGGACCGGGACUAGGAUGC	–	–	578	79.8
GCCGGUACGUCGGCAAAGCCGAUGUGCCAGCGAGGACCGGUACGGCCGCCACUCGUACAUGAGGAUCACCCAUGUCCGGUCCGGC	–	–	44.7	49
GCGGAAUAAUCGGCCGCCACUAUGAGACAGGAAACUGUCACAUGAGGAUCACCCAUGUAUCCUCAUAGGACCGGGAUUAAAACGC	–	–	76.3	19.4
GCUCACAUGAGGAUCACCCAUGUACGUCCGCGAGGACCGGUACGGCCGCCACUCGUGUUAGCUUCAAACUUGUUAGUGUUAAACA	–	–	40.4	16.1
GGAUAGGACACGGCCGCCACUAGCUAGGAUACUAGCAACAUUUCCUCACAUGAGGAUCACCCAUGUAGGACCGGGUGUCCUAUCG	111	135	–	–
GGGAGGGAGGCGGCCGCCACUGAUUUUCAUAUAUAUAUAACAUGAGGAUCACCCAUGUGGAUAUACAGGACCGGGCCUUUUUUUU	–	–	19.8	13.2
GGGUCAGGCGCGGCCGCCACUGCGGUGAUGUGACAUGAGGAUCACCCAUGUUGUCAUGUGGCACAUAGGACCGGGUGCCUGGCCC	30.1	29.9	–	–
GGUACAUGAGGAUCACCCAUGUAUUGGUACCGAGGACCGGUACGGCCGCCACUCGCAUGACAUGAGGAUCACCCAUGUGAAACCU	–	–	52.5	66.5
GUCUUUGACGAUCUGGGAAAACCAGAUCGACGAGGACCGGUACGGCCGCCACUCGUGUUUUCUUUACAUGAGGAUCACCCAUGUA	–	–	13.1	12.7
UAAUAAUUCCUCAUGUCACGAGUGGCAUAACGAGGACCGGUACGGCCGCCACUCGAACAUGAGGAUCACCCAUGUAGCCACUCGA	–	–	143	113
UAUAAUAACUCGGCCGCCACUGGCACAUGAGGAUCACCCAUGUCUAUAUAUAAUAUAUAGUUGCACAGGACCGGGAGAUAUAUAU	8.95	8.21	–	–
UAUAUAUAUCACUAACUGUUCUUGAGGUCUCGAGGACCGGUACGGCCGCCACUCGGGCCGCCUCACAUGAGGAUCACCCAUGUCC	56.4	68.2	–	–
UCGUUUUAGUCGGCCGCCACUGUAUGCAUGUUUAACAUGAGGAUCACCCAUGUCCCGUACUAUUUCAGGACCGGGACGUAAUCGA	–	–	322	156
UUACCGUAAGGUAUACCGGUCUACAAUAAUCGAGGACCGGUACGGCCGCCACUCGAUGUGUAAUCACAUGAGGAUCACCCAUGUA	–	–	23.3	18.5
UUAUAAGUACCGGUCCUCAGAUCCUCAUGACGAGGACCGGUACGGCCGCCACUCGAAACAUGAGGAUCACCCAUGUAAUAACAUU	20	20.1	–	–
